Screening data as filed in PubChem BioAssay.
Most compounds without a hit are left out; they make up all but 1.9% or so of the library.
bCat nuc transl = beta-catenin nuclear translocation modulation. HeLa beta-catenin nuclear translocation, immunofluorescence imaging. nuclear translocation activity, % at 5 µM. actives 0.3% (n = 190,000);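 active = nuclear translocation activity above 50% at 5 µM, with a well cell count of 50 or more; inconclusive = wells under 50 cells across six images, flagged as toxic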;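 also: per-cell ratio of nuclear to cytoplasmic median beta-catenin stain intensity; plate controls were DMSO negative control for no effect and GSK-3 inhibitor IX positive control for full effect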
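test system = HeLa cells, endogenous beta-catenin | dosing = single 5 µM dose plus 0.02–20 µM confirmation series | times = compound treatment 24 h, 37°C, 5% CO2 | technique = beta-catenin immunofluorescence imaging with DAPI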
MT stabilizer = stabilizes microtubules in HeLa cells; HeLa tubulin immunostaining HCS, 24 h; share of cells brighter than vehicle mean+2SD; % tubulin-high responders, % at 10 µM; actives 0.83% (n = 200,000); AID 2205;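 active = plate Z-score above 3 for both tubulin-high and condensed-nucleus cell shares, with cell loss under 80%, at 10 µM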;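 also: anti alpha tubulin signal scored within the nucleus-defined area of each cell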
ROMK primary = human ROMK K+ channel modulation, primary screen | Tet-inducible ROMK, thallium flux fluorescence; actives lie on both sides | AID 1918 | actives 2% (n = 130,000) | P48048 | B-score at 10 µM;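 active = signal ratio slope over the read window, or its plate-corrected B-score, at least 3 SD from the plate mean, either direction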;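 also: B-score of the F/F0 ratio slope over 7 to 12 s after thallium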
Target sequence (P48048 whole entry, looked up): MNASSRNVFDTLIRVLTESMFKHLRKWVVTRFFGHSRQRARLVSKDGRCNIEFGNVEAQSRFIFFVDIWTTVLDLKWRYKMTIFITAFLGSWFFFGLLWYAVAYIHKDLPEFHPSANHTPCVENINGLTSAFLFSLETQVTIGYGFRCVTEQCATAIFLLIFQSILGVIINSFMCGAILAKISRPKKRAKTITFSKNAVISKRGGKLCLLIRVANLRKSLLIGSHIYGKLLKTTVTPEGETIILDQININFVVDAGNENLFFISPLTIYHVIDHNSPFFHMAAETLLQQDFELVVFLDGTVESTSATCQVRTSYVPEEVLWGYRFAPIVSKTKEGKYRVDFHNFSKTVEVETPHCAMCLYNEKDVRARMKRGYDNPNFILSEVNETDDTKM
ROMK hit retest = retested hit modulating human ROMK potassium channel; shares compounds with ROMK primary; ROMK thallium flux, fluorescence ratio; stronger effect = lower value; normalized thallium flux (F/F0 slope) at 10 µM; actives 54% (n = 3,000); AID 1917;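 active = Flux at 10 µM at least 3 SD below or above vehicle control mean in one or both replicates; inconclusive = no clear call, values can overlap the other calls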
An asterisk follows results filed as active; ? = inconclusive; · = no result shown.

SMILES | bCat nuc transl | MT stabilizer | ROMK primary | ROMK hit retest
COCCNC(=O)/C(C#N)=C/c1cccc(NC(=O)c2ccccc2Cl)c1 | 0 | 2 | · | 0.047*
CN(CCN1CCOCC1)Cc1nc(-c2ccccc2)no1 | 0 | 1 | 0.071 | ·
CN(C(=O)COC(=O)c1ccc2ccccc2n1)C1CCS(=O)(=O)C1 (configuration not stated) | 0 | 3 | 0.2 | ·
Cc1ccc(Cl)cc1N1CCN(Cc2cc(=O)n3ccsc3n2)CC1 | 3 | 2 | -1.5 | ·
O=C(c1ccc2c3c(cccc13)CC2)C1CCCN(C(=O)c2ccc[n+]([O-])c2)C1 (configuration not stated) | 2 | · | · | ·
Cc1cc(OCC(=O)Nn2cnnc2)ccc1Br | -1 | 4 | · | ·
COc1cc(OC)nc(-n2ncc(Br)c(Br)c2=O)n1 | · | 7 | -0.76 | ·
O=C(NCc1ccncc1)c1cc(C(=O)C2CC2)c[nH]1 | -3 | 2 | 0.0096 | ·
Cc1ccccc1Cc1ccc(Cl)nn1 | -2 | 3 | -0.19 | ·
O=C(O)c1cccnc1SC1CC(=O)N(c2ccccc2)C1=O (configuration not stated) | 0 | · | 1.1 | ·
CC(=O)c1c(C)[nH]c(-c2ccccc2)c1C | 1 | 4 | · | ·
COC(=O)C(=Cc1ccccc1[N+](=O)[O-])C(=O)OC | 6 | · | -2.6* | 0.051*
COc1ccccc1Nc1cc(N2CCOCC2)c2nonc2c1[N+](=O)[O-] | -1 | 16* | 0.11 | ·
Cn1c(NCCc2ccccc2)cc(=O)n(C)c1=O | 0 | 2 | · | ·
COC(=O)c1ccccc1NC(=O)CSc1nc(-c2ccco2)cc(C(F)(F)F)n1 | -2 | 14* | · | ·
N#CCOC(=O)/C=C/c1ccc2c(c1)OCO2 | -1 | 4 | -0.54 | ·
CC(C)CNC(=O)N1c2ccccc2Sc2ccccc21 | -1 | · | · | ·
Cc1ccc2c(c1)C1CN(C)CCC1N2C(=S)NC(=O)c1ccc(Cl)cc1Cl (configuration not stated) | 0 | · | · | ·
C=CCc1cc(OC)ccc1OCCOCCN1CCc2ccccc2C1 | 6 | 2 | -0.99 | ·
Cc1cc(C(=O)CSc2nnc(-c3cccc(F)c3)n2N)c(C)n1Cc1ccc2c(c1)OCO2 | -2 | 5 | -1.2 | ·
CC1CCc2c(sc3nc(CSc4ncn[nH]4)[nH]c(=O)c23)C1 (configuration not stated) | 0 | 4 | · | ·
Cc1ccc(N(CC(=O)NCc2ccc(F)cc2)S(=O)(=O)c2cccs2)cc1 | -3 | 1 | 0.013 | ·
COc1cc2cc(C(c3nnnn3C(C)(C)C)N3CCc4ccccc4C3)c(=O)[nH]c2cc1OC (configuration not stated) | -3 | 6 | -3.6* | ?
COc1cnc(SC)nc1Nc1ccc(C#N)cc1 | 0 | · | · | ·
Cc1[nH]c(=S)[nH]c(=O)c1CCOc1ccccc1 | 1 | 12 | 0.56 | ·
SMILES | bCat nuc transl | MT stabilizer | ROMK primary | ROMK hit retest
COCCNC(=O)CN1C(=O)COc2ccc(Cl)cc21 | 1 | 3 | 1.7 | 0.079
CCOc1cc(/C=C\[N+](=O)[O-])ccc1OCC(=O)N1CCOCC1 | 1 | 3 | -5.6* | 0.056*
CC(=O)c1cc(-c2ccccc2)n(CC(=O)N2CCCCC2)c1C | · | 3 | 3* | 0.075
N#Cc1nc(-c2cccs2)oc1NCc1ccccc1 | · | 5 | -3.6* | 0.054*
COCCn1c(SCC(=O)N2CCCc3ccccc32)nc2c(c1=O)SC(C)C2 (configuration not stated) | 0 | 4 | · | ·
CCOCCCNC(=O)C(c1ccc(C)cc1)N(Cc1cccs1)C(=O)c1ccccc1O (configuration not stated) | 0 | 3 | -0.048 | ·
Oc1ccc(C2C=C(c3ccc(F)cc3)Nc3ncnn32)cc1 (configuration not stated) | 0 | · | · | ·
O=C(Cn1c(=O)c(=O)n(Cc2ccccc2)c2ccc(Cl)cc21)Nc1ccc(F)cc1F | 0 | 26* | 0.75 | ·
CCCCN(CC)c1nc(N)c2c(N)nc(OCC)cc2c1C#N | -9 | 2 | -0.94 | ·
CCOc1ccc(S(=O)(=O)NCc2ccc(C)cc2)c2cccnc12 | 1 | 3 | -0.35 | ·
O=C(CSc1ccc(-c2ccc(F)cc2)nn1)N1CCOCC1 | 1 | 2 | -1.1 | ·
CCCCCCCCCn1c2c(c(=N)c3c1CCC3)CCCC2 | 7 | 26* | -3.4* | 0.038*
Cc1ccc(-c2c[n+](CC(=O)Nc3nc(-c4ccccc4)cs3)c3n2CCC3)cc1 | 0 | · | -4.6* | 0.06*
COc1ccc(OCC(O)CNC(=O)Nc2cc(F)ccc2C)cc1 (configuration not stated) | 0 | · | · | ·
Cn1nc(C(F)(F)F)c(C#N)c1N1CCN(c2ccccc2)CC1 | 2 | 2 | -3.1* | 0.063*
C/C(=N\NC(=O)CC#N)c1cc2ccc(O)cc2oc1=O | -2 | 2 | -3.4* | 0.056*
O=C(NC1CCCCC1)C12CC3CC(CC(Cl)(C3)C1)C2 | 2 | 5 | · | ·
O=C1Nc2ccccc2C(O)(C(=O)N2CCCCC2)N1c1ccccc1 (configuration not stated) | -5 | 3 | · | ·
